Results from the RNAGym collection of RNA variant scans (doi:10.1126/science.aae0568).
Fewer inactive variants are shown than the library holds.

B1: tRNA (parent)
chain: GUUCCGUUGGCGUAAUGGUAACGCGUCUCCCUCCUAAGGAGAAGACUGCGGGUUCGAGUCCCGUACGGAACG

Variants of: B1
Assay: yeast fitness relative to wild type (ratio to wild type); higher = fitter; tRNA-Arg(CCU), competitive growth, 37 C, YPD
How it was run: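 Changes in genotype frequencies gave Darwinian fitness relative to wild type. Frequencies were read by 100-nucleotide paired-end sequencing of gene amplicons before and after pooled Saccharomyces cerevisiae strains, carrying tRNA-Arg(CCU) gene variants at the native locus, were competed in YPD at 37°C for 24 hours in six replicates. A genotype was kept only with ≥ 100 starting reads, and estimates < 0.5 were set to 0.5.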

Variant	yeast fitness
GUUCCGAUCGCGUAAUCGUAACGCGUCUCCCUCCUAAGGAGAAGACUACGGGUUCGAGUCCCGUACUGAACG	≤ 0.5
GUUCCGAUCGCGUAAUCGUAACGCGUCUCCCUCCUAAGGAGAAGACUACGGGUUCGAGUCCCGUACAGAACG	≤ 0.5
GUUCCGAUGACGUAAUGGUCACGCGUCUACCUCCUAAGGAGAAGACUGCGGGUUCGAGUCCCAUACGGACCG	≤ 0.5
GUUCCGAUGGCGUAAUGGUAACACGUCUCUCUACUAAGGACUAGACUGCGGGUUCGAGUCCCGUACGGAACG	≤ 0.5
GUUCCGAUGGCCUAAUGGUAACGCGUGUCCAUCCUAAGGAGAAGAAUGCGGGUUCCAGUCCCGUACGGAACG	0.587
GUUCCGAUGGCGUAAUGUUAACGCGUCUCCUUCCUAAGGAGAAGACUGGGGGUUCGAGUCCCGUACGGAACG	≤ 0.5
GUUCCGAUGGCGUAAUGGUAACAUGUCUCCCUCCAAAGGAGAAGACUGCGGGUUCGAGUACCGUACGGCACG	0.706
GUUCCGAUGGCGUAAUGGUAACAUGUCUCCCUCCAAAGGAGAAGACUGCGGGUUCGAGUACCGUACGGUACG	≤ 0.5
GUUCCGAUCGCGUAAUCGUAACGCGUCUCCCUCCUAAGGAGAAGACUACGGGUACGAGUCCCGUACGGAACG	≤ 0.5
GUUCCGAUGGCCUAAUGGUAACGCGUCUCCCUCCUAAGGAGAAGACUGCGGGUGCGAGUCCCGUACGGAACG	0.673
GUUCCGAUGGCGUAAUGGUAACGCAUCUCCCUCCUAAGGAGAAGACUGCGGGUUCGAGUCCCGUUCGGAACG	0.765
GUUCCGAUCGCGUAAUCGUAACGCGUCUCCCUCCUAAGGAGAAGACUACGGGUUCGAGUCCCGUAUGGAACG	≤ 0.5
GUUCCGAUGGCGUAAUGGUAACGCGUCUCCCUCCUAAGAAGAAGACUGAGGGUUCGAGUCCCGUACGGAACG	≤ 0.5
GUUCCGAUGACGUAAUGGUAACGCGUCUCCCUACUCAGGAGAAGACUGCGGGUUCGAGUCCCGUACGGAUCG	≤ 0.5
GUUCCGAUGGCGUAAUGCUAACGCGUCUCCCUCCUAAGGAGAAGACUGCGGGUUCGAGUCCCGUACGGAUCG	0.662
GUUCCGAUGACGUAAUGGUAACGCGUCUCCGUCCUAAGGAGAAGACUGCGGGUUCGAGUCCCGUACGGAACG	≤ 0.5
GUUCCGAUGCCGUAAUGGUAAUGCGUGUCCCUCCUAAGGAGAAGACUGCUGGUUCGAGUCCCGUAUGGAACG	≤ 0.5
GUUCCGAUGGCGUAAUAGUAACACGUCUCCCUCCUAAGGAGAAGCCAGCAGGUUCGAGUCCCGUACGGAACG	≤ 0.5
GUUCCGAUGACGUAUUGGUAACGCGUCUCCCUCCUAAGGAGAAGACUGCGGGUUCAAGUCCCGUACGGUACG	≤ 0.5

Variant	yeast fitness
GUUCCGAUGGCGUAAUGAUAACGCGUCUCCCUACUAACGAGAAGACUGCGGGUUCGAGUCCCGUACGGAACG	≤ 0.5
GUUCCGAUGGCGUAAUGGUAACCCGUCUCCCUGCUAAGGAGGAGAUUGCGGGUUCGAGUCCCGCACGGAACG	≤ 0.5
GUUCCGAUGACGUAAUGGUAACGCGUCUCCCUACUCAGGAGAAGACUGCGGGUUCGAGUCCCGUACCGAACG	≤ 0.5
GUUCCGAUGGCAUAAUGGUAACGUCUCUCCCUCCUAAGGAGUAGACUGCGGGUUCGAGUCCCGUACGGAACG	≤ 0.5
GUUCCGAUGACGUAAUGGUAACGCGUCUCACUCCUAAGGAGACGACUGCGGGUUCGAGUCCCGUACGGAACG	≤ 0.5
GUUCCGAUGGCGUAAUGGUAACGCGUCUCCCUCCUAAAGAGAUGACUGCGGGUUCGAGUCCCGUACGGAACG	0.53
GUUCCGAUGGCGUAAUAGUAACGCGUCUCCCCCCUAAGGAGAAGACUGCGGGUUCGAGUCCCGUACGGAACG	≤ 0.5
GUUCCGAUGGCGUAAUGGUAACACGUCUACCUCCUAAGGAGAAGACUGCGGGUUAGAGUCCCGUACGGAACG	≤ 0.5
GUUCCGAUGCCGUAAUGGUAAUGCGUGUCCCUCCUAAGGAGAAGACUGCGGGUUCGAGUCCCGUACAGAACG	≤ 0.5
GUUCCGAUGACGUAAUGGUCACGCGUCUACCUCCUAAGGAGAAGACUGCGGGUUCGAGUCCCGCACGGAACG	≤ 0.5
GUUCCGAUGCCGUAAUGGUAACGCGUGUCCCACCUAAGGAGAAGACUGCGGGUUCCAGUCCCGUACGGAACG	≤ 0.5
GUUCCGAUGGCGUAAUGAUAACGCGUCUCCCUCCUCAGGAGAAGACAGCGGGUUCGAGUCCCGUACGAAACG	0.508
GUUCCGAUGGCGUAAUCGUAACGCGUCUCCCUCCUAGGGAGAAGACUGAGGGUUCGAGUCCCGUACGGAACG	≤ 0.5
GUUCCGAUGGCGUAAUGGUAACACGUCUACCUCCUAAGGAGAAGACUGCGGGUUCGAGUCUCGUACGGAACG	0.573
GUUCCGAUGGCGUAAUGGUAACACGUCUCCCUCCUAAGGAGAAGACUGCGGGUUCGAGUCCUGUACGGAACG	≤ 0.5
GUUCCGAUGCCGUAAUGGUAACGCGUCUCCCUCCUAAGGAGAAGACUGCGGAUCCGAGUGCCGUACGGAACG	0.518
GUUCCGAUGGCGUAAUGGUAACCCGUCUCCCUCGGAAGGUGAAGACUGCGGGUUCGAGUCCCGUACGGACCG	≤ 0.5
GUUCCGAUGACGUAAUGGUAACGCGUCUCCCUCCUAAGGACUAGAAUGCGGGUUCGAGUCGCGUACGGAACG	0.561
GUUCCGAUGGCGUAAUGGUAACGCGUCUCCCUCCUAACGAGAAGACUGCGGGUUCGAGUCCCGUACGGAGCG	≤ 0.5
